Assay results taken from PubChem BioAssay.
Activity calls are given as the source filed them.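 Rule for the calls, unless noted: active = fluorescence slope higher than the sample average by over 3 SD (cut at about -0.22 in these data, passing the limit was not always enough); inactive = the rest.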

Key:
[1] = inhibitors of TNFa-induced NFkB p65 translocation, primary screen, imaging, HUVEC, MLSMR starter and 10KST1 sets (AID 438;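 active = inhibition above 20% together with a positive visual image hit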;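 note: compound added about 3h40 before a 20 min TNFalpha stimulation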;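 for inhibition: signal is the nuclear over cytoplasmic p65 intensity ratio per well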); conditions: HUVEC TNFa-induced p65 nuclear translocation; cell count: measured here: nuclei count (cytotoxicity indicator), at 2.08 µM; inhibition: at 2 µM, stronger effect = higher value, 0% TNFa-plus-vehicle, 100% no-TNFa wells
[2] = endothelial E-selectin expression blockers – imaging, HUVEC, immunofluorescence, MLSMR starter and 10KST1 sets, primary screen (AID 487;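 active = visually confirmed hit in the image check and inhibition above 20%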;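 for inhibition: signal is fraction of cell area covered by stained E-selectin grains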;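 for nuclei count: 100% = median nuclei count of all wells on the same plate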); conditions: HUVEC TNFalpha-induced E-selectin immunofluorescence imaging, at 2 µM; inhibition: stronger effect = higher value; nuclei count: measured here: cell number, toxicity
[3] = Primary imaging screen for DUSP6 inhibitors that restore phospho-Erk in transfected HeLa cells, chemical complementation (AID 609;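 active = compounds giving at least 50% inhibition in the cell-based MKP-3 phosphatase rescue imaging test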;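 for inhibition: phospho-Erk level distribution per well compared with pooled transfected vehicle control wells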); conditions: HeLa MKP-3 transfected, phospho-Erk imaging KS statistic, at 10 µM, cells stimulated with TPA for 15 min
[4] = biological target: Dual specificity protein phosphatase 6 (Homo sapiens) (UniProt Q16828); experiment: as above; conditions: HeLa MKP-3 transfected, phospho-Erk imaging KS statistic; at 10 µM; stronger effect = higher value; cells stimulated with TPA for 15 min
Sequence of Dual specificity protein phosphatase 6 (Homo sapiens) (Q16828 whole entry, looked up): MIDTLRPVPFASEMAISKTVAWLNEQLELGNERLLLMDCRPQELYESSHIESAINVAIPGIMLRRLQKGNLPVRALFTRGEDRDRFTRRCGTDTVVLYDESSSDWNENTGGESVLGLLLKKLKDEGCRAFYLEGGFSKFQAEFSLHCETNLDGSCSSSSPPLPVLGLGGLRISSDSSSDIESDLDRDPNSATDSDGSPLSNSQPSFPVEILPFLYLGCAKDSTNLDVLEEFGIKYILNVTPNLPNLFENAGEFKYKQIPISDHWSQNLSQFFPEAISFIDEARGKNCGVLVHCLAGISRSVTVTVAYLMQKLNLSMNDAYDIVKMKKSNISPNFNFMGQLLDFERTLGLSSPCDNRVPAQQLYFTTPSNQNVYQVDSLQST

[5] = biological target: Voltage-gated potassium channel subunit beta-2 (Rattus norvegicus) (UniProt P62483); experiment: inhibitors of rat Kvbeta2 reductase activity – biochemical, NADPH fluorescence, primary screen (AID 622); conditions: recombinant KvBeta, 4-cyanobenzaldehyde reduction, at 10 µM, stronger effect = higher value;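 note: slope of raw intensity against log time taken from 70 to 1610 s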
Sequence of Voltage-gated potassium channel subunit beta-2 (Rattus norvegicus) (P62483 whole entry, looked up): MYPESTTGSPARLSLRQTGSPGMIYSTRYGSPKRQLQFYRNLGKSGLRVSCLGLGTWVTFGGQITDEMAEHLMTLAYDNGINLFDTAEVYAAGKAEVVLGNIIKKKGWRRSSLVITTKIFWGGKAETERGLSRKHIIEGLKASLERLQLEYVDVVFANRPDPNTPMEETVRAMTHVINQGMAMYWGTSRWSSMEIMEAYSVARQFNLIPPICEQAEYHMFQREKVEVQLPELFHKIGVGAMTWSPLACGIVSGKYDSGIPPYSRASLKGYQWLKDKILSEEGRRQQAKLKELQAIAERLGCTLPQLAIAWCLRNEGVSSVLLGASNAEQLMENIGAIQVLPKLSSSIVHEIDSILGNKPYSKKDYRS

[6] = biological target: Voltage-gated potassium channel subunit beta-2 (Rattus norvegicus) (UniProt P62483); experiment: enhancers of rat Kvbeta2 NADPH turnover – biochemical, NADPH fluorescence, primary screen (AID 623;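 active = NADPH fluorescence slope more negative than the mean of all samples by about 3 SD, 99.7% confidence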;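 note: fluorescence intensity change per second fitted from 20 to 320 s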); conditions: Recombinant KvBeta, NADPH fluorescence decrease slope, 10 min; at 10 µM; stronger effect = lower value
[7] = biological target: Alpha-2C adrenergic receptor (Homo sapiens) (UniProt P18825); experiment: compounds altering alpha2C-coupled GIRK flux – cell-based, HEK293 alpha2C/GIRK1/2, thallium flux, primary screen (AID 624;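 active = fluorescence slope after compound addition differing from the mean of all screened samples at 99.7% confidence, in either direction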;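 note: slope of fluorescence ratio to pre-addition baseline per second over 15 to 24 s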); conditions: thallium flux BTC fluorescence, at 10 µM, actives lie on both sides
Sequence of Alpha-2C adrenergic receptor (Homo sapiens) (P18825 whole entry, looked up): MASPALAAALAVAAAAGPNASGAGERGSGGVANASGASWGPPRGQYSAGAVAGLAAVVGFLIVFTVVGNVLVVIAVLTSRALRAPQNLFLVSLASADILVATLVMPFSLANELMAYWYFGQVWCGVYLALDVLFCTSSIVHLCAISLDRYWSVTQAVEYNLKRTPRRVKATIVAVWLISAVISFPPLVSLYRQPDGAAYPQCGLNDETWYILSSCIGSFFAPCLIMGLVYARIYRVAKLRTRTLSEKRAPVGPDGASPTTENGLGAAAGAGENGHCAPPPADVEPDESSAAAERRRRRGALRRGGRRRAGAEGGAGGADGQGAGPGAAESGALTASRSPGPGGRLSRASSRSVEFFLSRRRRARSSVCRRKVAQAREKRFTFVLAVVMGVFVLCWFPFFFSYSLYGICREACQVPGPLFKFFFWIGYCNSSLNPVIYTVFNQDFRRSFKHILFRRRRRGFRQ

[8] = inhibitors of larval lipid processing in zebrafish, primary screen, whole organism, PED6 fluorescence, gall bladder and intestine (AID 686;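 active = a full or partial loss of lipid-probe fluorescence in the fish gall bladder, intestine or both, judged by eye; inactive = no fluorescence loss, or compound toxic to the fish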;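 note: larvae 5 to 7 days old with five fish per well; signal comes from phospholipase A2 cleavage of quenched PED6 carried via bile; overnight exposure to compound and PED6 before scoring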); conditions: Zebrafish larvae PED6 lipid processing, fluorescence scoring; screened at 20 µM (by protocol)
Summary of the method: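 Doses: 20 µM single dose. Test system: live zebrafish larvae aged 5-7 days, whole organism. Quantity: five larvae per well. Measured by: By-eye fluorescence microscopy. Reagent: ingested quenched lipid PED6 at 100 nM. Read-out: visual per-well fluorescence inhibition score. Times: overnight exposure of larvae to compound plus PED6.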

[9] = loss of swimming-algae plug formation – whole organism, Chlamydomonas reinhardtii, WT vs cilia-less mutant, absorbance, 96-well, primary screen (AID 463189;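 active = inhibition at or above 50% relative to wild type and mutant plate controls; inactive = inhibition below 50%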;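 note: 0% = wild type cc124 cells in DMSO and 100% = ciliumless bld1 mutant cells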); conditions: Chlamydomonas reinhardtii gravitaxis, OD600 absorbance, 2 days; at 10 µM; stronger effect = higher value
[10] = measured here: cell density z-score
[11] = measured here: nuclear c-Myc green intensity z-score
[12] = measured here: nuclear pErk red intensity z-score, stronger effect = higher value

SMILES | cell count [1] | inhibition [1] | inhibition [2] | nuclei count [2] [%] | z-score [3, 10] | z-score [3, 11] | z-score [3, 12] | inhibition [4] | fluorescence slope [5] | NADPH fluorescence slope [6] | slope [7] | outcome [8] | inhibition [9]
COCCCNC(=O)C(C#N)c1nc2ccccc2nc1N1CCCC1 (stereo unspecified) | 459 | 12.6% (inactive) | -130% (inactive) | 156 | 1.4 | 0.549 | -0.292 | 7.83% (inactive) | -0.000219 (active) | 0 (inactive) | 0.0065 (inactive) | inactive | -2.67% (inactive)
CC(C)c1cc(NCCN2CCOCC2)n2c(nc3ccccc32)c1C#N | 530 | -16.7% (inactive) | -13.5% (inactive) | 100 | 0.71 | 0.53 | -0.442 | 10.1% (inactive) | -0.493 (inactive) | -8.7e-06 (inactive) | 0.00455 (inactive) | inactive | -6.96% (inactive)
CCOC(=O)c1cc(C)n(-c2ccc(OC)c(OC)c2)c1C | 530 | -8.1% (inactive) | -25.1% (inactive) | 122 | 1.68 | -2.38 | -0.201 | 5.57% (inactive) | -0.516 (inactive) | -0.000114 (inactive) | 0.00418 (inactive) | inactive | -0.885% (inactive)
COC(=O)/C(=C1/Oc2cc(C)oc(=O)c2S1)C(F)(F)F | 330 | -2.4% (inactive) | -59.5% (inactive) | 177 | 1.64 | 0.462 | 0.469 | 28% (inactive) | -0.427 (inactive) | -0.000106 (inactive) | 0.0045 (inactive) | inactive | 5.01% (inactive)
CCCCOC(=O)C(C)c1c(C)[nH]c(=S)[nH]c1=O (stereo unspecified) | 479 | -1.2% (inactive) | -142% (inactive) | 138 | 0.126 | 0.523 | -0.0829 | -3.5% (inactive) | -0.505 (inactive) | -3.9e-05 (inactive) | 0.00553 (inactive) | inactive | 11.1% (inactive)
CC(=O)c1c(C(C)=O)c(C)n(NC(=O)c2ccncc2)c1C | 557 | 1.2% (inactive) | -2.4% (inactive) | 133 | 1.16 | -1.48 | 0.477 | 5.26% (inactive) | -0.305 (inactive) | 7.7e-06 (inactive) | 0.00487 (inactive) | inactive | 8.61% (inactive)
Oc1ccc(Br)cc1CNn1cnnc1 | 501 | -5.8% (inactive) | -3.9% (inactive) | 122 | -0.232 | 1.89 | 1.27 | -1.75% (inactive) | -0.454 (inactive) | -2.5e-06 (inactive) | 0.0058 (inactive) | inactive | 16.1% (inactive)
OCCCc1nc2ccccc2n1CCc1ccccc1 | 390 | -15.7% (inactive) | -395% (inactive) | 203 | 1.19 | -1.69 | -0.407 | 20.8% (inactive) | -0.421 (inactive) | -4.3e-05 (inactive) | 0.00481 (inactive) | inactive | 15.3% (inactive)
Cc1ccc2[nH]c(CCN(C)C)c(CC#N)c2c1 | 564 | 4.9% (inactive) | -74.2% (inactive) | 206 | -1.01 | -0.567 | 1.52 | 18.6% (inactive) | -0.364 (inactive) | -2.8e-05 (inactive) | 0.0055 (inactive) | inactive | 10.4% (inactive)
CCNC(=O)Nn1c(C)nnc1C | 604 | 5% (inactive) | 15.6% (inactive) | 129 | -0.49 | 0.191 | -0.43 | -8.27% (inactive) | -0.469 (inactive) | -0.000298 (inactive) | 0.00578 (inactive) | inactive | 7.13% (inactive)
CN(C)c1oc(-c2cccs2)nc1C#N | 443 | -7.1% (inactive) | -173% (inactive) | 157 | 1.44 | 1.03 | -0.732 | 6.04% (inactive) | -0.052 (inactive) | -1.6e-06 (inactive) | 0.00583 (inactive) | inactive | 4.07% (inactive)
Cc1nc2n[nH]c(N)c2c2c1COC(C)(C)C2 | 674 | -22.2% (inactive) | -454% (inactive) | 178 | 0.565 | -1.79 | -0.0762 | 5.57% (inactive) | -0.516 (inactive) | -0.000106 (inactive) | 0.00411 (inactive) | inactive | 3.25% (inactive)
COC(=O)c1[nH]c2cc(OC)ccc2c1NC(=O)CN1CCC(C(N)=O)CC1 | 363 | 2.6% (inactive) | 14.4% (inactive) | 134 | 0.612 | -0.732 | -0.532 | 9.42% (inactive) | -0.434 (inactive) | -0.000147 (inactive) | 0.00651 (inactive) | inactive | 25.6% (inactive)
CC(=O)Oc1ccccc1C1OC(=O)c2ccccc2N1C(C)=O (stereo unspecified) | 435 | -26.4% (inactive) | -136% (inactive) | 171 | -0.279 | -1.25 | -0.306 | 17.7% (inactive) | -0.274 (inactive) | 9.9e-06 (inactive) | 0.00513 (inactive) | inactive | 23.1% (inactive)
COc1ccc(/C(O)=C2/C(=O)C(=O)N(c3ncccn3)C2c2ccc(OC)c(OC)c2)cc1 (stereo unspecified) | 584 | -2.6% (inactive) | -34.9% (inactive) | 176 | -1.58 | 0.795 | 2.34 | 0.671% (inactive) | -0.352 (inactive) | -4.6e-05 (inactive) | 0.0049 (inactive) | inactive | 3.9% (inactive)
CC(C)Cc1nc(N2CCOCC2)c(C#N)c2c1CCC2 | 488 | 3.3% (inactive) | -87.5% (inactive) | 114 | -1.23 | 0.0175 | 0.0727 | -5.26% (inactive) | -0.511 (inactive) | -1.9e-05 (inactive) | 0.00512 (inactive) | inactive; toxic | -5.18% (inactive)
CSc1nc(O)c(Cc2ccccc2)c(=O)[nH]1 | 543 | 5.9% (inactive) | 23.6% (inactive) | 105 | -0.704 | -0.524 | -0.136 | 1.6e-07% (inactive) | -0.403 (inactive) | 2.5e-05 (inactive) | 0.00553 (inactive) | inactive | 33.4% (inactive)
CCOC(=O)c1[nH]c2ccc(OC)cc2c1NC(=O)CN1CCN(c2ccccn2)CC1 | 551 | -8.8% (inactive) | -2.8% (inactive) | 157 | -0.126 | 0.554 | 1.04 | -14% (inactive) | -0.16 (inactive) | 2.2e-06 (inactive) | 0.00466 (inactive) | inactive | -9.68% (inactive)
c1ccc(Cc2nn[nH]n2)cc1 | 659 | -11% (inactive) | 49.2% (inactive) | 144 | -1.16 | 0.713 | 1.02 | -3.95% (inactive) | -0.426 (inactive) | -5.4e-05 (inactive) | 0.00705 (inactive) | inactive | -10.1% (inactive)
Cc1cc(C)nc(N(C#N)S(=O)(=O)c2ccccc2Cl)n1 | 352 | -11.5% (inactive) | -228% (inactive) | 115 | -0.515 | -1.54 | -0.959 | -2.07% (inactive) | -0.406 (inactive) | -3.7e-06 (inactive) | 0.0071 (inactive) | inactive | -0.932% (inactive)
CC1(C)Cc2c(sc3c2C(=O)N(c2ccccc2)C2=NCCCN23)CO1 | 624 | -12.4% (inactive) | -154% (inactive) | 120 | 1.04 | -0.486 | -1.32 | 18.9% (inactive) | -0.593 (inactive) | -2e-05 (inactive) | 0.00454 (inactive) | inactive | 41.4% (inactive)
COc1cccc(C(=O)N2CCN(S(=O)(=O)Cc3ccccc3)CC2)c1OC | 424 | -16.3% (inactive) | -254% (inactive) | 195 | 0.309 | -0.845 | -0.459 | 12.7% (inactive) | -0.291 (inactive) | 1.9e-05 (inactive) | 0.00419 (inactive) | inactive | 17.5% (inactive)
Fc1ccc(OCCOCCNCC2CCCO2)cc1 (stereo unspecified) | 369 | 0.4% (inactive) | -35.4% (inactive) | 84.5 | 0.189 | 0.788 | 0.463 | 15.1% (inactive) | -0.557 (inactive) | -4.4e-05 (inactive) | 0.00452 (inactive) | inactive | 43.6% (inactive)
CSc1nc2sc3c(c2c(=O)[nH]1)CCC(C)C3 (stereo unspecified) | 503 | -19.4% (inactive) | -109% (inactive) | 191 | -1.18 | 2.07 | -0.579 | 20.2% (inactive) | -0.364 (inactive) | 1.3e-05 (inactive) | 0.00953 (active) | inactive | 3.37% (inactive)
COc1ccccc1N1CCN(C2CCN(C(=O)c3cc(OC)c(OC)c(OC)c3)CC2)CC1 | 454 | -8.3% (inactive) | -122% (inactive) | 170 | 0.498 | -1.6 | 1.25 | -3.95% (inactive) | -0.32 (inactive) | 2.2e-05 (inactive) | 0.0055 (inactive) | inactive | -0.971% (inactive)
CCc1nnc(NC(=O)CSc2nc(C)c3c(c2C#N)CCCC3)s1 | 613 | -13.4% (inactive) | -129% (inactive) | 189 | -0.0126 | 0.0813 | -0.0712 | -0.674% (inactive) | -0.446 (inactive) | 4.7e-06 (inactive) | 0.00625 (inactive) | inactive | 9.29% (inactive)
CCn1cc(C(=O)NCC2CCCO2)c(=O)c2cc(F)c(N3CCN(C)CC3)cc21 (stereo unspecified) | 570 | -6.7% (inactive) | -14.6% (inactive) | 188 | -0.305 | -1.21 | 2 | 1.75% (inactive) | -0.388 (inactive) | -2.9e-05 (inactive) | 0.00486 (inactive) | inactive | 4.63% (inactive)
